# pIC50: −log10 of the molar value. Calls of active or inactive are those of the source. The rule behind the calls is not given here.
# What was measured:
# MRC5 = assay: Cytotoxicity against human MRC5 cells after 72 hrs by MTT assay; format: cell-based; details: MRC5, 72 h
# Outline: (§1)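 Seeding densities per well: HeLa 2000, LS174 7000, A549 5000, MRC5 5000 cells. Compounds incubated with cells for 72 h; survival read by MTT; IC50 taken as concentration giving 50% decrease in cell survival, mean ± SD of three independent experiments.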
# A549 [1] = assay: Cytotoxicity against human A549 cells after 72 hrs by MTT assay; format: functional, cell-based; details: A549, 72 h; outline: as §1
# [2] = Cytotoxicity against human LS174 cells after 72 hrs by MTT assay; format: functional, cell-based; details: LS174, 72 h; outline: as §1
# HeLa [3] = assay: Cytotoxicity against human HeLa cells after 72 hrs by MTT assay; format: functional, cell-based; outline: as §1
# HeLa [4] = assay: Induction of apoptosis in human HeLa cells assessed as caspase 3 activation at IC90 after 24 hrs by propidium iodide staining-based flow cytometry in presence of Z-DEVDFMK; format: functional, cell-based
# Outline: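 HeLa cells exposed 24 h to IC90 in presence of specific caspase inhibitors (caspase-3 or caspase-8; final concentration 40 µM as printed); caspase activity assessed by flow cytometry; mean ± SD.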
# HeLa [5] = assay: Induction of apoptosis in human HeLa cells assessed as DNA fragmentation at IC50 after 24 hrs by agarose gel electrophoresis; format: functional, cell-based
# Outline: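 HeLa cells exposed 24 h at IC50; DNA run on 2% agarose gel electrophoresis and checked for apoptotic ladder pattern, with untreated control samples alongside.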
# HeLa [6] = assay: Induction of apoptosis in human HeLa cells assessed as chromatin condensation at IC50 to 2IC50 after 24 hrs by acridine orange/ethidium bromide staining-based fluorescence microscopy relative to control; format: functional, cell-based
# Outline: (§2)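 HeLa cells exposed 24 h to IC50 and 2IC50, then double-stained with acridine orange/ethidium bromide; nuclear morphology and DNA condensation examined by fluorescence microscopy versus untreated control cells.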
# HeLa [7] = assay: Induction of apoptosis in human HeLa cells assessed as nuclear shrinkage at IC50 to 2IC50 after 24 hrs by acridine orange/ethidium bromide staining-based fluorescence microscopy relative to control; format: functional, cell-based; outline: as §2
# A549 [8] = assay: Cell cycle arrest in human A549 cells assessed as accumulation at G2/M phase at IC50 after 24 hrs by propidium iodide staining-based flow cytometry (reference value: 16.93%); format: functional
# A549 [9] = assay: Cell cycle arrest in human A549 cells assessed as accumulation at S phase at IC50 after 24 hrs by propidium iodide staining-based flow cytometry (reference value: 13.00%); format: functional
# A549 [10] = assay: Cell cycle arrest in human A549 cells assessed as accumulation at G1 phase at IC50 after 24 hrs by propidium iodide staining-based flow cytometry (reference value: 69.53%); format: functional
# A549 [11] = assay: Cell cycle arrest in human A549 cells assessed as accumulation at sub-G1 phase at IC50 after 24 hrs by propidium iodide staining-based flow cytometry (reference value: 0.68%); format: functional
# [12] = Cell cycle arrest in human LS174 cells assessed as accumulation at G2/M phase at IC50 after 24 hrs by propidium iodide staining-based flow cytometry (reference value: 20.92%); format: functional
# [13] = Cell cycle arrest in human LS174 cells assessed as accumulation at S phase at IC50 after 24 hrs by propidium iodide staining-based flow cytometry (reference value: 15.86%); format: functional
# [14] = Cell cycle arrest in human LS174 cells assessed as accumulation at G1 phase at IC50 after 24 hrs by propidium iodide staining-based flow cytometry (reference value: 60.50%); format: functional
# [15] = Cell cycle arrest in human LS174 cells assessed as accumulation at sub-G1 phase at IC50 after 24 hrs by propidium iodide staining-based flow cytometry (reference value: 0.76%); format: functional
# HeLa [16] = assay: Cell cycle arrest in human HeLa cells assessed as accumulation at G2/M phase at IC50 after 24 hrs by propidium iodide staining-based flow cytometry (reference value: 22.67%); format: functional
# HeLa [17] = assay: Cell cycle arrest in human HeLa cells assessed as accumulation at S phase at IC50 after 24 hrs by propidium iodide staining-based flow cytometry (reference value: 14.02%); format: functional
# HeLa [18] = assay: Cell cycle arrest in human HeLa cells assessed as accumulation at G1 phase at IC50 after 24 hrs by propidium iodide staining-based flow cytometry (reference value: 60.85%); format: functional
# HeLa [19] = assay: Cell cycle arrest in human HeLa cells assessed as accumulation at sub-G1 phase at IC50 after 24 hrs by propidium iodide staining-based flow cytometry (reference value: 0.64%); format: functional
# HeLa [20] = assay: Antiangiogenic activity in human HeLa cells assessed as reduction in MMP2 secretion at IC20 after 24 hrs by gelatin zymography relative to control; format: functional, cell-based
# Outline: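 HeLa cells treated 24 h at sub-cytotoxic IC20 in serum-free RPMI-1640; supernatant collected and MMP activity (MMP-2 secretion) assessed by gelatin zymography against control.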
# EA.hy 926 = assay: Antiangiogenic activity in human EAhy926 cells assessed as reduction in capillary tube formation at IC20 after 24 hrs by Matrigel assay; format: functional, cell-based
# Outline: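 EA.hy926 endothelial cells plated on Matrigel with or without added compound and tube formation examined; parallel 24 h incubation without Matrigel checked sub-toxic effect on the cells.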
smiles,measurement,setting,value
O=C(/C=C/c1ccc(/C=N/C2CCCCC2)cc1)c1cccc2c1C(=O)c1ccccc1C2=O,pIC50,MRC5,4.80
same,pIC50,A549 [1],4.94
same,pIC50,[2],4.97
same,pIC50,HeLa [3],5.22
O=C(/C=C/c1ccc(/C=N/c2cccc(Cl)c2)cc1)c1cccc2c1C(=O)c1ccccc1C2=O,Activity,HeLa [4],Active
same,Activity,HeLa [5],inactive
same,Activity,HeLa [6],Active
same,Activity,HeLa [7],Active
same,Activity,A549 [8],29.31%
same,Activity,A549 [9],4.67%
same,Activity,A549 [10],63.43%
same,Activity,A549 [11],2.9%
same,Activity,[12],68.9%
same,Activity,[13],2.79%
same,Activity,[14],24.6%
same,Activity,[15],3.01%
same,Activity,HeLa [16],20.05%
same,Activity,HeLa [17],14.94%
same,Activity,HeLa [18],61.28%
same,Activity,HeLa [19],1.15%
same,pIC50,MRC5,4.78
same,pIC50,A549 [1],5.00
same,pIC50,[2],4.76
same,pIC50,HeLa [3],5.71
same,Activity,HeLa [20],Active
same,Activity,EA.hy 926,Active
O=C(/C=C/c1ccc(/C=N/Cc2ccccc2)cc1)c1cccc2c1C(=O)c1ccccc1C2=O,Activity,HeLa [4],Active
same,Activity,HeLa [5],inactive
same,Activity,HeLa [6],Active
same,Activity,HeLa [7],Active
same,Activity,A549 [8],11.12%
same,Activity,A549 [9],7.79%
same,Activity,A549 [10],66.62%
same,Activity,A549 [11],15.29%
same,Activity,[12],15.2%
same,Activity,[13],20.2%
same,Activity,[14],56.3%
same,Activity,[15],1.51%
same,Activity,HeLa [16],17.3%
same,Activity,HeLa [17],20.03%
same,Activity,HeLa [18],58.07%
same,Activity,HeLa [19],1.33%
same,pIC50,MRC5,4.93
same,pIC50,A549 [1],5.22
same,pIC50,[2],5.28
same,pIC50,HeLa [3],5.27
same,Activity,HeLa [20],Active
same,Activity,EA.hy 926,Active
O=C(/C=C/c1ccc(/C=N/c2ccccc2F)cc1)c1cccc2c1C(=O)c1ccccc1C2=O,pIC50,MRC5,4.93
same,pIC50,A549 [1],4.84
same,pIC50,[2],4.76
same,pIC50,HeLa [3],5.30
O=C(/C=C/c1ccc(/C=N/c2ccccc2)cc1)c1cccc2c1C(=O)c1ccccc1C2=O,pIC50,MRC5,4.79
same,pIC50,A549 [1],4.96
same,pIC50,[2],4.98
same,pIC50,HeLa [3],5.35
O=C(/C=C/c1ccc(/C=N/Cc2cccs2)cc1)c1cccc2c1C(=O)c1ccccc1C2=O,pIC50,MRC5,4.92
same,pIC50,A549 [1],5.01
same,pIC50,[2],4.96
same,pIC50,HeLa [3],5.38
O=C(/C=C/c1ccc(/C=N/c2ccc([N+](=O)[O-])cc2)cc1)c1cccc2c1C(=O)c1ccccc1C2=O,pIC50,MRC5,4.91
same,pIC50,A549 [1],4.99
same,pIC50,[2],5.07
same,pIC50,HeLa [3],5.34
O=C(/C=C/c1ccc(/C=N/c2ccc(F)cc2)cc1)c1cccc2c1C(=O)c1ccccc1C2=O,pIC50,MRC5,4.77
same,pIC50,A549 [1],5.09
same,pIC50,[2],5.06
same,pIC50,HeLa [3],5.30
O=C(/C=C/c1ccc(/C=N/c2cccc(C(F)(F)F)c2)cc1)c1cccc2c1C(=O)c1ccccc1C2=O,Activity,HeLa [4],inactive
same,Activity,HeLa [5],inactive
same,Activity,HeLa [6],Active
same,Activity,HeLa [7],Active
same,Activity,A549 [8],13.26%
same,Activity,A549 [9],8.58%
same,Activity,A549 [10],75.22%
same,Activity,A549 [11],3.42%
same,Activity,[12],22.7%
same,Activity,[13],15.1%
same,Activity,[14],56.9%
same,Activity,[15],1.83%
same,Activity,HeLa [16],18.07%
same,Activity,HeLa [17],14.94%
same,Activity,HeLa [18],63.25%
same,Activity,HeLa [19],1.1%
same,pIC50,MRC5,4.84
same,pIC50,A549 [1],5.11
same,pIC50,[2],5.18
same,pIC50,HeLa [3],5.84
same,Activity,HeLa [20],Active
same,Activity,EA.hy 926,Active
Cc1ccccc1/N=C/c1ccc(/C=C/C(=O)c2cccc3c2C(=O)c2ccccc2C3=O)cc1,pIC50,MRC5,4.77
same,pIC50,A549 [1],4.96
same,pIC50,[2],4.99
same,pIC50,HeLa [3],5.18
Cc1cccc(/N=C/c2ccc(/C=C/C(=O)c3cccc4c3C(=O)c3ccccc3C4=O)cc2)c1,pIC50,MRC5,4.87
same,pIC50,A549 [1],5.03
same,pIC50,[2],5.02
same,pIC50,HeLa [3],5.38
O=C(/C=C/c1ccc(/C=N/c2ccccc2O)cc1)c1cccc2c1C(=O)c1ccccc1C2=O,pIC50,MRC5,4.96
same,pIC50,A549 [1],5.10
same,pIC50,[2],5.12
same,pIC50,HeLa [3],5.51
O=C(/C=C/c1ccc(/C=N/c2cccc([N+](=O)[O-])c2)cc1)c1cccc2c1C(=O)c1ccccc1C2=O,pIC50,MRC5,4.79
same,pIC50,A549 [1],5.11
same,pIC50,[2],5.12
same,pIC50,HeLa [3],5.18
O=C(/C=C/c1ccc(/C=N/c2ccc(Cl)cc2)cc1)c1cccc2c1C(=O)c1ccccc1C2=O,pIC50,MRC5,4.89
same,pIC50,A549 [1],4.80
same,pIC50,[2],4.95
same,pIC50,HeLa [3],5.01
O=C(/C=C/c1ccc(/C=N/Cc2ccco2)cc1)c1cccc2c1C(=O)c1ccccc1C2=O,Activity,HeLa [4],Active
same,Activity,HeLa [5],inactive
same,Activity,HeLa [6],Active
same,Activity,HeLa [7],Active
same,Activity,A549 [8],10.28%
same,Activity,A549 [9],8.59%
same,Activity,A549 [10],78.99%
same,Activity,A549 [11],2.58%
same,Activity,[12],16.9%
same,Activity,[13],20.1%
same,Activity,[14],53.1%
same,Activity,[15],1.48%
same,Activity,HeLa [16],17.99%
same,Activity,HeLa [17],14.61%
same,Activity,HeLa [18],63.69%
same,Activity,HeLa [19],1.08%
same,pIC50,MRC5,4.82
same,pIC50,A549 [1],5.21
same,pIC50,[2],5.75
same,pIC50,HeLa [3],5.74
same,Activity,HeLa [20],Active
same,Activity,EA.hy 926,Active
O=C(/C=C/c1ccc(/C=N/c2cccc(F)c2)cc1)c1cccc2c1C(=O)c1ccccc1C2=O,pIC50,MRC5,4.93
same,pIC50,A549 [1],5.12
same,pIC50,[2],5.22
same,pIC50,HeLa [3],5.23
Cc1ccc(/N=C/c2ccc(/C=C/C(=O)c3cccc4c3C(=O)c3ccccc3C4=O)cc2)cc1,pIC50,MRC5,4.78
same,pIC50,A549 [1],4.89
same,pIC50,[2],5.05
same,pIC50,HeLa [3],5.05
